# M5 antag: human M5 muscarinic receptor antagonists, primary screen, CHO cells, Fluo-8 calcium fluorescence | CHO-hM5 cells, ACh EC80 | 360,000 compounds, 0.59% hits | Muscarinic acetylcholine receptor M5 (Homo sapiens), P08912 | inhibition, % at 3 µM;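 active means inhibition above a per-plate cutoff, the mean of that plate's test compounds plus 3 SD, cut at about 27% in these data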;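 further: 0% = acetylcholine EC80 with DMSO and 100% = DMSO without agonist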
# Target sequence (P08912 whole entry, looked up): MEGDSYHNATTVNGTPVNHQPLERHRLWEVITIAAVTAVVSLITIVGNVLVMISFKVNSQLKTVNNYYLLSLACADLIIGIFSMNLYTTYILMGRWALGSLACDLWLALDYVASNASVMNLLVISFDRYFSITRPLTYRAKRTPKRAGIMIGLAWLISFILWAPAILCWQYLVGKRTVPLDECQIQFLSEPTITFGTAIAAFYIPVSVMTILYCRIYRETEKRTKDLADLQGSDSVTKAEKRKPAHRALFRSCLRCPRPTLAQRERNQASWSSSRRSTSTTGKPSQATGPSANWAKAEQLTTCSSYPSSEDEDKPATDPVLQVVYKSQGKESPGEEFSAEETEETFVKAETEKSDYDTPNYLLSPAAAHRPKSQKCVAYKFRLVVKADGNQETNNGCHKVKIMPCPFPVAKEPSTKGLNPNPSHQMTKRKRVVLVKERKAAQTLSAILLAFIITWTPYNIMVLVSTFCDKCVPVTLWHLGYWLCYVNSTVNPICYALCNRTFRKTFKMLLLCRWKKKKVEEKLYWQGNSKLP
# M5 ag: human M5 muscarinic receptor agonists, primary screen, CHO-K1 cells, Fluo-8 calcium fluorescence. CHO-K1 hM5 cells; 0% DMSO wells, 100% maximal acetylcholine response. activation, % at 3 µM. 360,000 compounds, 0.19% hits. Muscarinic acetylcholine receptor M5 (Homo sapiens), P08912. AID 624037, 2012;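 active means activation above the run's mean over test compounds plus 3 SD, cut at about 23% in these data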;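 further: signal is peak over basal fluorescence ratio across the kinetic read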
# M4 PAM: human M4 muscarinic receptor positive allosteric modulators, primary screen, CHO-K1 cells, Fluo-8 calcium fluorescence | 360,000 compounds, 0.4% hits | Muscarinic acetylcholine receptor M4 (Homo sapiens), P08173 | activation, % at 3 µM | CHO-K1 hM4/Gqi5, ACh EC20; 0% = ACh EC20, 100% = maximal ACh;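 active means activation above its plate's cutoff, the mean activation of sample wells plus 3 SD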
# CHRM4 antagonist: human M4 muscarinic receptor antagonists, primary screen, CHO cells, Fluo-8 calcium fluorescence; AID 624125, 2012; Muscarinic acetylcholine receptor M4 (Homo sapiens), P08173; inhibition, % at 3 µM; 360,000 compounds, 0.73% hits; CHO-hM4 cells, ACh EC80;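 active means inhibition above its plate's cutoff, the mean inhibition of sample wells plus 3 SD, cut at about 27% in these data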;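 further: 0% = acetylcholine EC80 with DMSO and 100% = DMSO without agonist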
# CHRM5 PAM: human M5 muscarinic receptor positive allosteric modulators, primary screen, CHO-K1 cells, Fluo-8 calcium fluorescence | Muscarinic acetylcholine receptor M5 (Homo sapiens), P08912 | CHO-K1 hM5, ACh EC20 PAM; 0% = ACh EC20, 100% = ACh EC100 | activation, % at 3 µM | 360,000 compounds, 0.3% hits;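 active means activation above the run cutoff, the mean activation of all test compounds plus 3 SD, cut at about 18% in these data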
#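 Test system: CHO-K1 hM5 cells / Doses: single-point, 3 µM nominal / Times: Post-acetylcholine fluorescence recording 140 s / Technique: Fluo-8 calcium fluorescence / Measure: Max/basal fluorescence ratio as % of EC20–EC100 ACh window / Benchmarks: low control EC20 acetylcholine (0%), high control EC100 acetylcholine (100%) / Replicates: one well per compound, no replicates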
# CHRM4 agonist: human M4 muscarinic receptor agonists, primary screen, CHO-K1 cells, Fluo-8 calcium fluorescence. CHO-K1 hM4/Gqi5; vehicle 0%, full acetylcholine response 100%. activation, % at 3 µM. 360,000 compounds, 0.14% hits. AID 624127, 2012;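 active means activation above the run mean over all test wells plus 3 SD, cut at about 32% in these data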;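 further: peak over basal fluorescence ratio per well then scaled between controls; 0% = DMSO wells and 100% = acetylcholine at EC100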
# * marks the source's active call; other numbers are inactive results. A selection: hits, their analogues and other compounds. The true share with any hit is near 1.9%.
SMILES,M5 antag,M5 ag,M4 PAM,CHRM4 antagonist,CHRM5 PAM,CHRM4 agonist
CC(C)(C#CC(O)(c1ccccc1)c1ccccc1)N1CCCC1,69*,-11,-26,79*,-16,0
COc1ccc(/C=N/N=C2/NC(=O)C(CC(=O)O)S2)cc1OS(=O)(=O)c1ccccc1 (stereo unspecified),7,2,-1,-2,-4,-1
O=C(Nc1ccc(N2CCN(c3ncccc3C(F)(F)F)CC2)nc1)c1cccs1,19,-10,-51,27*,-32,18
O=C(Nc1ccncc1)Nc1cccc(Cl)c1,31*,9,-6,4,-13,15
N#CCCN1CCN(CCC#N)C1=S,8,30*,0,-10,-7,1
O=C(Nc1ccc(Cl)cc1)N(C1=NCCC1)c1ccc(OC(F)F)cc1,27*,5,-13,4,-11,9
Clc1ccc2nc(-c3ccccc3)c(CC3CCCCC3)n2c1,-3,0,-1,-9,0,-2
CCC(C)(C)c1ccc(OCCCC[n+]2cccc(C)c2C)c(C(C)(C)CC)c1,47*,-19,-16,62*,-27,9
O=C(COC(=O)Cn1nnc(-c2ccccc2)n1)Nc1cc(F)ccc1F,3,2,0,-2,11,0
O=C(NCC1CCCO1)c1cccc(Oc2ccc([N+](=O)[O-])cc2)c1 (stereo unspecified),10,-2,0,-2,-8,9
CC(NC(=O)/C(C#N)=C/c1ccc(C(=O)O)cc1)c1ccccc1 (stereo unspecified),-8,0,7,-17,18,0
Cc1nc(NC(=O)Nc2ccc(Cl)cc2)sc1C,5,4,0,28*,-5,7
COc1cccc(C=Cc2nccc3ccccc23)c1OC,17,-6,-10,-6,-1,4
CS(=O)(=O)N(Cc1ccc(C(=O)NN=C2CCCC2)cc1)c1ccccc1,3,0,3,-1,-2,1
COCCn1c(SCc2ccc(F)cc2)nc2c1c(=O)[nH]c(=O)n2C,1,-6,3,-3,2,2
C[N+]1(C)CCC(=C2c3ccccc3CC(=O)c3sccc32)CC1,77*,-8,-29,80*,-17,0
Cc1ccc(C2=NNC(c3ccc(Cl)cc3)=Nc3ccccc32)o1,-6,-4,25*,9,3,0
CCN(CCCc1ccccc1)CCCc1ccccc1,35*,-1,-18,89*,-18,1
CC(C)(C)OC(=O)NCc1ccc(CNC(=O)c2nc[nH]c2C(=O)NCc2ccc(CNC(=O)OC(C)(C)C)cc2)cc1,1,5,-4,2,-10,8
O=C(Nc1ccc(Cl)cc1)Nc1cc([N+](=O)[O-])ccc1F,3,1,-6,8,-1,4
Cn1nnnc1SCCNC(=O)C1CCC(=O)N(Cc2ccc(Cl)cc2)C1 (stereo unspecified),-18,-1,9,-8,19*,0
CCN(CC)S(=O)(=O)c1ccc(Oc2ccccc2)c(N)c1,8,-1,2,6,9,4
CC(c1ccccc1)C1OCC(C[N+]2(C)CCCCC2)O1 (stereo unspecified),30*,-9,-24,45*,-18,0
Cc1ccc(S(=O)(=O)N2CCOC2CNC(=O)C(=O)NCC(C)C)cc1 (stereo unspecified),-10,0,22*,-9,13,2
CC(C)Sc1nc2ccccc2n2cnnc12,10,3,-4,2,-1,0

# From PubChem
